We go through 15 molecules from ChEMBL document CHEMBL1142150, “Inhibitors of nonhousekeeping functions of the apicoplast defy delayed death in Plasmodium falciparum” (Antimicrob Agents Chemother, 2007).

The test system of assay [1] is Plasmodium falciparum. The experiment in a line: Reduced apicoplast DNA/nuclear DNA ratio in Plasmodium falciparum FCK2 at 25 uM after 72 hrs by competitive PCR. Type of assay: functional, organism-based.
The test system of assay [2] is Plasmodium falciparum. The experiment in a line: Inhibition of Plasmodium falciparum FCK2 growth as [3H]hypoxanthine uptake after 96 hrs. Type of assay: functional, organism-based. The essentials:
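Ring-synchronized FCK2 at 2 to 3% hematocrit, 1 to 2% initial parasitemia, exposed to a range of inhibitor concentrations for the first 48 h only, in duplicate. [3H]hypoxanthine then added for a further 48 h, followed by harvest and scintillation counting. IC50/MIC90 from nonlinear fit of parasitemia relative to untreated (100%) against log concentration.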

In assay [3] the test system is Plasmodium falciparum. The experiment in a line: Inhibition of Plasmodium falciparum FCK2 growth as [3H]hypoxanthine uptake after 48 hrs. Type of assay: functional, organism-based. The essentials: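 Ring-synchronized FCK2 in human O+ erythrocytes, 2 to 3% hematocrit, 1 to 2% initial parasitemia. Cultured 48 h with [3H]hypoxanthine and a range of inhibitor concentrations, inhibitor refreshed in new medium every 24 h, in duplicate. Cells harvested onto glass fibre filters for scintillation counting. IC50/MIC90 from nonlinear fit of parasitemia relative to untreated (100%) against log concentration.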

For assay [4], the system named is Plasmodium falciparum. The experiment in a line: Reduction in Plasmodium falciparum FCK2 in human blood cell culture after 96 hrs. It is filed as functional. Details: scale not given: the % may be the effect or the level left. In a few lines:
(§1)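 Ring-stage synchronized FCK2 (2–3% hematocrit, 1–2% parasitemia) was treated with an inhibitor dilution series for the first 48 h only, in duplicate. [3H]hypoxanthine was then added for a further 48 h (96 h total) before filter harvest and scintillation counting. Percent parasitemia was set relative to untreated controls, and IC50/MIC90 were fitted by nonlinear regression against log concentration.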

Assay [5] has as its system Plasmodium falciparum. The experiment in a line: Decrease in Plasmodium falciparum FCK2 in erythrocytes at 50 uM after 84 hrs. It is filed as functional, organism-based. In a few lines: (§2)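 Ring-stage synchronized FCK2 in human O+ erythrocytes at 10% hematocrit and 3% starting parasitemia, with medium changed every 24 h. Inhibitor was present either throughout (96 h) or for the first 48 h only, in triplicate. Giemsa thin smears were read every 12 h, counting at least 10 fields of about 200 cells. Parasitemia is infected RBC over total RBC; parasites lacking an intact membrane or stained cytoplasm were scored dead.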

Assay [6] relates to Plasmodium falciparum. The experiment in a line: Reduction in Plasmodium falciparum FCK2 in human erythrocyte culture after 48 hrs. Type of assay: functional, organism-based. In a few lines:
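FCK2 synchronized with sorbitol, at ring stage, in O+ erythrocytes (2–3% hematocrit, 1–2% parasitemia). Cells were exposed to an inhibitor dilution series with [3H]hypoxanthine for 48 h, with fresh inhibitor every 24 h, in duplicate. Harvested onto glass-fiber filters for scintillation counting. Parasitemia was taken relative to untreated (100%), and IC50/MIC90 were fitted by nonlinear regression against log concentration.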

The subject of assay [7] is Plasmodium falciparum. The experiment in a line: Reduced apicoplast DNA/nuclear DNA ratio in Plasmodium falciparum FCK2 at 100 nM after 72 hrs by competitive PCR. Type of assay: functional, organism-based.
Assay [8] has as its system Plasmodium falciparum. The experiment in a line: Decrease in Plasmodium falciparum FCK2 in erythrocytes at 5 uM after 84 hrs. Type of assay: functional, organism-based. The essentials:
as §2

Assay [9] relates to Plasmodium falciparum. The experiment in a line: Reduced apicoplast genome copy number in Plasmodium falciparum FCK2 after 96 hrs. Type of assay: functional.
In assay [10] the test system is Plasmodium falciparum. The experiment in a line: Reduced apicoplast genome copy number in Plasmodium falciparum FCK2 after 48 hrs. Type of assay: functional.
The subject of assay [11] is Plasmodium falciparum. The experiment in a line: Reduced apicoplast DNA/nuclear DNA ratio in Plasmodium falciparum FCK2 at 10 uM after 72 hrs by competitive PCR. It is filed as functional.
For assay [12], the system named is Plasmodium falciparum. The experiment in a line: Inhibition of fatty acid biosynthesis in Plasmodium falciparum FCK2 as [1,2-14C]acetate uptake during first asexual cycle at 10 uM after 24 hrs. Type of assay: functional, organism-based.
For assay [13], the system named is Plasmodium falciparum. The experiment in a line: Reduced apicoplast DNA/nuclear DNA ratio in Plasmodium falciparum FCK2 at 500 uM after 72 hrs by competitive PCR. It is filed as functional, organism-based.
Assay [14] relates to Plasmodium falciparum. The experiment in a line: Inhibition of Plasmodium falciparum FCK2 second cycle growth in erythrocytes at 48 hrs. Type of assay: functional, organism-based. The essentials:
as §1

The test system of assay [15] is Plasmodium falciparum. The experiment in a line: Reduced apicoplast DNA/nuclear DNA ratio in Plasmodium falciparum FCK2 at 1 mM after 72 hrs by competitive PCR. Type of assay: functional, organism-based. In a few lines:
(§3)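 FCK2 cultures were treated for 72 h, then saponin-lysed, and genomic DNA was kit-purified. Competitive PCR for eftu (apicoplast) and fabI (nuclear) used deletion-mutant plasmid standards diluted in calf thymus DNA, run for 25 cycles at 95/50/72°C. Products were quantified by ethidium-stained gel densitometry, and copy number was taken at equal band intensity. Groups were compared by two-tailed Student t test.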

The test system of assay [16] is Plasmodium falciparum. The experiment in a line: Reduced apicoplast DNA/nuclear DNA ratio in Plasmodium falciparum FCK2 at 100 uM after 72 hrs by competitive PCR. Type of assay: functional. The essentials:
as §3

In assay [17] the test system is Plasmodium falciparum. The experiment in a line: Inhibition of fatty acid biosynthesis in Plasmodium falciparum FCK2 as decreased [1,2-14C]acetate uptake at 10 uM after 2 hrs. Type of assay: functional, organism-based.

≈ marks a conversion by molar mass, not a printed value. Calls of active or inactive are those of the source. The rule behind the calls is not given here.

In the case of `Oc1ccc(Cl)cc1Oc1ccc(Cl)c2cccnc12`, in [1], the result was inactive.

In general, IC50 refers to the concentration needed to halve the response being measured. Broadly, the MIC90 is the lowest concentration that inhibits either 90% of growth or 90% of the strains tested, depending on the study. Take `O=C(O)c1cc(Oc2ccc(C(F)(F)F)cc2Cl)ccc1[N+](=O)[O-]` [ACIFLUORFEN]: in [2], the IC50 worked out at 457 µM and the MIC90 turned out to be 692 µM (≈ 250 µg/mL). In assay [3], this molecule had an IC50 of 525 µM and an MIC90 of 871 µM (≈ 315 µg/mL).

In [2], `C/C=C/C/C=C/CCC(=O)[C@H]1O[C@H]1C(N)=O` [CERULENIN] showed an IC50 of 16.9 µM and an MIC90 of 52.3 µM (≈ 11.7 µg/mL). In assay [3], this molecule yielded an IC50 of 15.1 µM and an MIC90 of 64.9 µM (≈ 14.5 µg/mL).

With `O=C(N[C@H](CO)[C@H](O)c1ccc([N+](=O)[O-])cc1)C(Cl)Cl` [CHLORAMPHENICOL], the IC50 in [2] was determined as 11.2 µM; in [3], 417 µM. Also, the MIC90 turned out to be 190 µM (≈ 61.6 µg/mL) in assay [2] and 1020 µM (≈ 331 µg/mL) in [3]. Moreover, in assay [4], the Activity came to 10%. Moreover, the outcome in assay [5] and in assay [6] was inactive.

`CCN(CC)CCCC(C)Nc1ccnc2cc(Cl)ccc12` (stereo unspecified) [CHLOROQUINE]: the MIC90 in [2] and in [3] was 0.011 µM (≈ 0.00352 µg/mL) each time. The outcome in [7] was inactive.

As to `CCC[C@@H]1C[C@@H](C(=O)N[C@@H]([C@H]2O[C@H](SC)[C@H](O)[C@@H](O)[C@H]2O)[C@H](C)Cl)N(C)C1` [CLINDAMYCIN], the IC50 in assay [2] is 0.0013 µM; in [3], 288 µM. The figures for the MIC90 in assay [2] and in assay [3] were 6 µM (≈ 2.55 µg/mL) and 537 µM (≈ 228 µg/mL), respectively. The outcome in [8], in assay [6] and in assay [12] was inactive. Besides, the Activity in [4] came out at 10%; in assay [9], 0.42; in assay [10], 0.65; in assay [11], 0.4.

Take `C[C@@H]1C[C@@H]([C@H](O)CC2CC(=O)NC(=O)C2)C(=O)[C@@H](C)C1` [CYCLOHEXIMIDE]: the IC50 in assay [2] was found to be 0.1 µM; in [3], 0.15 µM. The MIC90 in assay [2] stood at 0.48 µM (≈ 0.135 µg/mL); in assay [3] it was 0.73 µM (≈ 0.205 µg/mL). Also, the result in assay [7] was inactive.

With `CC(Oc1ccc(Oc2ccc(C(F)(F)F)cn2)cc1)C(=O)O` (stereo unspecified) [FLUAZIFOP], in assay [2], 1480 µM corresponded to half-maximal inhibition (IC50) and the MIC90 was found to be 5750 µM (≈ 1880 µg/mL). For the same molecule, in [3], half-maximal inhibition (IC50) required 1550 µM and the MIC90 worked out at 6920 µM (≈ 2260 µg/mL).

In [2], `CC(Oc1ccc(Oc2ncc(C(F)(F)F)cc2Cl)cc1)C(=O)O` (stereo unspecified) [HALOXYFOP] yielded an IC50 of 97.7 µM and an MIC90 of 346 µM (≈ 125 µg/mL). For the same molecule, in assay [3], half-maximal inhibition (IC50) was put at 107 µM and the MIC90 is 346 µM (≈ 125 µg/mL). Also, in assay [13], the result was inactive.

In assay [2], `CC(Oc1ccc(Oc2cnc3cc(Cl)ccc3n2)cc1)C(=O)O` (stereo unspecified) [QUIZALOFOP] registered an IC50 of 676 µM and an MIC90 of 1950 µM (≈ 672 µg/mL). Also, in assay [3], it took 575 µM to reach half-maximal inhibition (IC50) and the MIC90 came out at 3090 µM (≈ 1070 µg/mL).

In assay [2], `C[C@@H]1C[C@H]2O[C@@H]2/C=C\C=C\C(=O)Cc2c(Cl)c(O)cc(O)c2C(=O)O1` [RADICICOL] yielded an IC50 of 5.6 µM and an MIC90 of 60.2 µM (≈ 22 µg/mL). In [3], this molecule showed an IC50 of 7.2 µM and an MIC90 of 46.8 µM (≈ 17.1 µg/mL).

Take `CO[C@H]1/C=C/O[C@@]2(C)Oc3c(C)c(O)c4c(O)c(c(/C=N/N5CCN(C)CC5)c(O)c4c3C2=O)NC(=O)/C(C)=C\C=C\[C@H](C)[C@H](O)[C@@H](C)[C@@H](O)[C@@H](C)[C@H](OC(C)=O)[C@@H]1C` [RIFAMPIN]: the result in assay [14] and in [8] was Active. In addition, the IC50 in assay [2] came to 0.19 µM; in assay [3], 4.2 µM. The MIC90 in assay [2] is 2 µM (≈ 1.65 µg/mL); in assay [3] it was 110 µM (≈ 90.2 µg/mL). In [4], the Activity amounted to 10%. The outcome in [6] was inactive.

In assay [2], `CC(=O)CC(=O)CCC(=O)O` [SUCCINYLACETONE] showed an IC50 of 17400 µM and an MIC90 of 51300 µM (≈ 8110 µg/mL). In [3], this molecule displayed an IC50 of 17800 µM and an MIC90 of 58900 µM (≈ 9310 µg/mL). Further, the result in assay [15] was inactive.

Regarding `CN(C)[C@@H]1C(O)=C(C(N)=O)C(=O)[C@@]2(O)C(O)=C3C(=O)c4c(O)cccc4[C@@](C)(O)[C@H]3C[C@@H]12` [TETRACYCLINE], the result in assay [14] and in [5] was Active. The values for the IC50 in [2] and in assay [3] were 2.19 µM and 135 µM, respectively. For the same molecule, the results for the MIC90 in [2] and in assay [3] were 26.9 µM (≈ 12 µg/mL) and 562 µM (≈ 250 µg/mL), respectively. The Activity in assay [16] worked out at 0.1; in assay [4] it was 10%. For the same molecule, the outcome in assay [6] was inactive.

Regarding `Oc1cc(Cl)ccc1Oc1ccc(Cl)cc1Cl` [TRICLOSAN], the IC50 in assay [2] was 1.2 µM; in assay [3], 1.1 µM. The MIC90 in assay [2] worked out at 10.2 µM (≈ 2.95 µg/mL); in assay [3] it was 15.8 µM (≈ 4.57 µg/mL). In addition, the outcome in assay [17] was Active. The outcome in [9] and in [10] was inactive.
